Results as given in ChEMBL document CHEMBL1126975 (J Med Chem, 1993).

Assays:
[1] = target: T1, Amine oxidase [flavin-containing] A (Rattus norvegicus, UniProt P21396); assay: In vitro inhibitory activity on rat brain by monoamine oxidase A (MAO-A)
T1 sequence (P21396 whole entry): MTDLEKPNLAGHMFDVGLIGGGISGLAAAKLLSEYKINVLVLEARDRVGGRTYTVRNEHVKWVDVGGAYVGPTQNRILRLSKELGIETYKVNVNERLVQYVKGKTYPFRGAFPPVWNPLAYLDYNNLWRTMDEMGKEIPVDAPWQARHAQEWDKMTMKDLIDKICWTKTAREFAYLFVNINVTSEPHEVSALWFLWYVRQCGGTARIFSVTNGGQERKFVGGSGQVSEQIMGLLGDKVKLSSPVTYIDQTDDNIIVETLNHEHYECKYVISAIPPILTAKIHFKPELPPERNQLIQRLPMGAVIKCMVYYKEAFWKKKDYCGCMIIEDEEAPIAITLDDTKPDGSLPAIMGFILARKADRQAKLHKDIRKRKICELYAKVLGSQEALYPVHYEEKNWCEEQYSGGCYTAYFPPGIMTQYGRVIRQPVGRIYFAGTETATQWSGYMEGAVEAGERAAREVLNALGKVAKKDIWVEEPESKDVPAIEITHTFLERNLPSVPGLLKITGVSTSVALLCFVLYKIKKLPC
How it was run: (§1)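 Radiochemical assay at 37 °C, pH 7.4: MAO A with 10 μM [14C]5-HT, MAO B with 5 μM [14C]PEA. Drug preincubated 20 min with enzyme. Three experiments in duplicate.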

[2] = target: T2, Amine oxidase [flavin-containing] B (Rattus norvegicus, UniProt P19643); assay: Ex-Vivo Time course of evaluation for the percentage inhibition of MAO-B for 1 hr at single dose 5 mg/kg through oral gavage; format: organism-based; parameters: dose 5 mg/kg, route oral
T2 sequence (P19643 whole entry): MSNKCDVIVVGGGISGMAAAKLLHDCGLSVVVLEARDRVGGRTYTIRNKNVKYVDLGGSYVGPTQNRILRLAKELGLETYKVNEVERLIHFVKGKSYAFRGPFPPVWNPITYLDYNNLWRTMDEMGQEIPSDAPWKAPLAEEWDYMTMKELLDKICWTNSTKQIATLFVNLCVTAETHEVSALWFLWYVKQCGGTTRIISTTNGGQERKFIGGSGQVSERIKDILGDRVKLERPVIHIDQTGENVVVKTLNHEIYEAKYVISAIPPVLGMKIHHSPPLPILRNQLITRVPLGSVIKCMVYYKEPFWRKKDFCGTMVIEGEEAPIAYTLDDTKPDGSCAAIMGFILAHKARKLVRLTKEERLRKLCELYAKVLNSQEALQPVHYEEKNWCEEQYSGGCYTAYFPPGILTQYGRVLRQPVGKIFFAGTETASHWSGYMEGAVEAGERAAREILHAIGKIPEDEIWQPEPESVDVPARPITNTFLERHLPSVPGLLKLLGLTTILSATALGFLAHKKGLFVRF
How it was run: (§2)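 Fasted male Sprague-Dawley rats (150 g) dosed orally by gavage, drug suspended in Tween 80 plus 0.5% methylcellulose; vehicle controls. The 100 mg/kg arm was dosed daily for 9 days. Four rats per time point; brains frozen and homogenized in 0.1 M phosphate pH 7.4. Assayed at 37 °C with 8 μM [14C]PEA for 1 min; toluene/ethyl acetate extraction. Percent inhibition vs control, mean ± SEM.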

[3] = target: T2, Amine oxidase [flavin-containing] B; assay: Ex-Vivo percentage inhibition of MAO-B after 24 hr single 5 mg/kg dose by oral gavage; format: organism-based; parameters: dose 5 mg/kg, route oral
How it was run: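 Ex vivo oral gavage in fasted male Sprague-Dawley rats (Tween 80 / 0.5% methylcellulose), four rats per group. Brain homogenate taken 24 h after dosing. MAO B assayed with 8 μM [14C]PEA, 1 min at 37 °C; percent inhibition vs vehicle control.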

[4] = target: T2, Amine oxidase [flavin-containing] B; assay: Ex-Vivo Time course of evaluation for the percentage inhibition of MAO-B for 4 hr at single dose 5 mg/kg through oral gavage; format: organism-based; parameters: dose 5 mg/kg, route oral; how it was run: as §2
[5] = target: T2, Amine oxidase [flavin-containing] B; assay: In vitro inhibitory activity on rat brain MAO-B.; how it was run: as §1
[6] = target: T2, Amine oxidase [flavin-containing] B; assay: Ex-Vivo Time course of evaluation for the percentage inhibition of MAO-B for 0.5 hr at single dose 5 mg/kg through oral gavage; format: organism-based; parameters: dose 5 mg/kg, route oral; how it was run: as §2
[7] = target: T2, Amine oxidase [flavin-containing] B; assay: Ex-Vivo Time course of evaluation for the percentage inhibition of MAO-B for 48 hr at single dose 5 mg/kg through oral gavage; format: organism-based; parameters: dose 5 mg/kg, route oral; how it was run: as §2

SMILES | IC50 [1] | inhibition at 5 mg/kg [2] | inhibition at 5 mg/kg [3] | inhibition at 5 mg/kg [4] | IC50 [5] | inhibition at 5 mg/kg [6] | inhibition at 5 mg/kg [7]
N#CCCn1nc(-c2ccc(OCc3ccccc3)cc2)sc1=O | 45 µM | 52% | 15% | 45% | 0.008 µM | 44% | 9%
Cc1cccc(COc2ccc(-c3nn(CCC#N)c(=O)o3)cc2)c1 | 20 µM | 16% | -3% | 15% | 0.008 µM | 6% | -3%
N#CCCn1nc(-c2ccc(OCc3cccc(Cl)c3)cc2)oc1=S | 11 µM | – | – | – | 0.16 µM | – | –
COc1ccc(COc2ccc(-c3nn(CCC#N)c(=S)o3)cc2)cc1 | 4.8 µM | – | – | – | 0.91 µM | – | –
N#CCCn1nc(-c2ccc(OCc3ccccc3)cc2)sc1=S | 160 µM | 18% | 8% | 8% | 0.016 µM | 27% | 10%
N#CCCn1nc(-c2ccc(OCc3ccc([N+](=O)[O-])cc3)cc2)oc1=S | 2.6 µM | – | – | – | 4.3 µM | – | –
Cc1ccc(COc2ccc(-c3nn(CCC#N)c(=S)o3)cc2)cc1 | 10 µM | – | – | – | 0.4 µM | – | –
Cc1cccc(COc2ccc(-c3nn(CCC#N)c(=S)o3)cc2)c1 | 14 µM | – | – | – | 0.066 µM | – | –
COc1cccc(COc2ccc(-c3nn(CCC#N)c(=S)o3)cc2)c1 | 8.1 µM | – | – | – | 0.1 µM | – | –

Results, then the compound that gave them:

IC50 [1] | inhibition at 5 mg/kg [2] | inhibition at 5 mg/kg [3] | inhibition at 5 mg/kg [4] | IC50 [5] | inhibition at 5 mg/kg [6] | inhibition at 5 mg/kg [7] | SMILES
13 µM | – | – | – | 0.013 µM | – | – | N#CCCN1N=C(c2ccc(OCc3cccc(Cl)c3)cc2)OCC1=O
45 µM | – | – | – | 0.088 µM | – | – | COc1ccc(COc2ccc(C3=NN(CCC#N)C(=O)CO3)cc2)cc1
40 µM | – | – | – | 0.031 µM | – | – | Cc1cccc(COc2ccc(C3=NN(CCC#N)C(=O)CO3)cc2)c1
16 µM | – | – | – | 0.027 µM | – | – | COc1ccc(COc2ccc(-c3nn(CCC#N)c(=O)o3)cc2)cc1
11 µM | – | – | – | 5.5 µM | – | – | N#CCCn1nc(-c2ccc(OCc3ccc([N+](=O)[O-])cc3)cc2)oc1=O
250 µM | – | – | – | 0.32 µM | – | – | Cc1ccc(COc2ccc(C3=NN(CCC#N)C(=O)CO3)cc2)cc1
2 µM | – | – | – | 0.3 µM | – | – | N#CCCN1N=C(c2ccc(OCc3ccc([N+](=O)[O-])cc3)cc2)OCC1=O
25 µM | 3% | -4% | 5% | 0.14 µM | 12% | 9% | N#CCCN1N=C(c2ccc(OCc3ccccc3)cc2)OCC1=S
3.4 µM | – | – | – | 0.1 µM | – | – | N#CCCN1N=C(c2ccc(OCc3ccc(Cl)cc3)cc2)OCC1=O
160 µM | 31% | 23% | 22% | 0.018 µM | 21% | 16% | N#CCCN1N=C(c2ccc(OCc3ccccc3)cc2)OCC1=O
2.7 µM | – | – | – | 0.69 µM | – | – | N#CCCn1nc(-c2ccc(OCc3ccc(Cl)cc3)cc2)oc1=S
32 µM | – | – | – | 0.068 µM | – | – | COc1cccc(COc2ccc(C3=NN(CCC#N)C(=O)CO3)cc2)c1
